Source: ChEMBL document CHEMBL4673214, “Synthesis and antibacterial bioactivities of cationic deacetyl linezolid amphiphiles” (Eur J Med Chem, 2018)
Converted amounts (≈) assume the structure as drawn. The source made the active and inactive calls. No cut-off for these calls is given here.

Experiments:
Klebsiella pneumoniae [1] = test: Antibacterial activity against carbapenem-resistant Klebsiella pneumoniae clinical isolate 7 assessed as reduction in bacterial growth incubated for 16 to 20 hrs by CLSI-based broth microdilution method; format: functional; settings: time 16-20 hrs
Outline: (§1)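 Clinical isolates tested by broth microdilution in cation-adjusted Mueller-Hinton broth. Cultures grown 4-6 h (~10^8 CFU/mL) were diluted to ~10^6 CFU/mL and mixed 1:1 with compound serial dilutions made from 256 down to 0.5 µg/mL (pre-mixing). Plates held at 37 °C for 16-20 h, then read for growth. Each concentration run in duplicate, whole experiment at least twice.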

Staphylococcus aureus = test: Bactericidal activity against early exponential phase of Staphylococcus aureus ATCC 29213 at 4X MIC measured after 6 hrs by time-kill kinetic assay; format: functional, organism-based
Outline: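 S. aureus ATCC 29213 overnight culture diluted 1:10,000 in MHB and shaken at 225 rpm, 37 °C for 2 h to early exponential phase. Exposed to compound at 4× MIC in tubes, 37 °C, 225 rpm. Samples spun down, resuspended in PBS, plated as ten-fold dilutions on MHA overnight at 37 °C, and CFU/mL counted. Biological replicates.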

Enterobacteriaceae [2] = test: Antibacterial activity against NDM1 producing carbapenem-resistant Enterobacteriaceae clinical isolate 9 assessed as reduction in bacterial growth incubated for 16 to 20 hrs by CLSI-based broth microdilution method; format: functional; settings: time 16-20 hrs; outline: as §1
Escherichia coli = test: Antibacterial activity against Escherichia coli ATCC 25922 assessed as reduction in bacterial growth incubated 16 to 20 hrs by CLSI-based broth microdilution method; format: functional; settings: time 16-20 hrs
Outline: (§2)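 Broth microdilution following CLSI, in cation-adjusted Mueller-Hinton broth. Inoculum from a 4-6 h culture (~10^8 CFU/mL), diluted to ~10^6 CFU/mL. Water stocks were serially diluted in MHB (256 to 0.5 µg/mL) and mixed 1:1 with the inoculum. Plates ran 16-20 h at 37 °C. MIC was read visually. Each concentration was tested in duplicate, and the experiment was repeated at least twice.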

Klebsiella pneumoniae [3] = test: Antibacterial activity against carbapenem-resistant Klebsiella pneumoniae clinical isolate 5 assessed as reduction in bacterial growth incubated for 16 to 20 hrs by CLSI-based broth microdilution method; format: functional; settings: time 16-20 hrs; outline: as §1
Klebsiella pneumoniae [4] = test: Antibacterial activity against carbapenem-resistant Klebsiella pneumoniae clinical isolate 6 assessed as reduction in bacterial growth incubated for 16 to 20 hrs by CLSI-based broth microdilution method; format: functional; settings: time 16-20 hrs; outline: as §1
Enterococcus faecalis = test: Antibacterial activity against Enterococcus faecalis ATCC 29212 assessed as reduction in bacterial growth incubated 16 to 20 hrs by CLSI-based broth microdilution method; format: functional; settings: time 16-20 hrs; outline: as §2
Cell membrane [5] = test: Induction of inner membrane permeabilization in Staphylococcus aureus ATCC 29213 at 20 ug/ml measured for 12 mins by propidium iodide staining based fluorescence microscopic analysis; settings: dose 20.0 µg/ml
Outline: (§3)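 Mid-log bacteria were washed and resuspended at ~10^8 CFU/mL and preincubated with propidium iodide (10 µM stock) for 30 min (S. aureus) or 40 min (E. coli). Fluorescence (ex 535/em 617 nm) was read on a plate for an 8 min baseline, then every 2 min for 12 min after compound at 20 µg/mL final. Water served as control.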

Cell membrane [6] = test: Induction of inner membrane permeabilization in Escherichia coli ATCC 25922 at 20 ug/ml measured for 12 mins by propidium iodide staining based fluorescence microscopic analysis; settings: dose 20.0 µg/ml; outline: as §3
Enterobacteriaceae [7] = test: Antibacterial activity against NDM1 producing carbapenem-resistant Enterobacteriaceae clinical isolate 6 assessed as reduction in bacterial growth incubated for 16 to 20 hrs by CLSI-based broth microdilution method; format: functional; settings: time 16-20 hrs; outline: as §1
Enterobacteriaceae [8] = test: Antibacterial activity against NDM1 producing carbapenem-resistant Enterobacteriaceae clinical isolate 8 assessed as reduction in bacterial growth incubated for 16 to 20 hrs by CLSI-based broth microdilution method; format: functional; settings: time 16-20 hrs; outline: as §1
Enterobacteriaceae [9] = test: Antibacterial activity against NDM1 producing carbapenem-resistant Enterobacteriaceae clinical isolate 7 assessed as reduction in bacterial growth incubated for 16 to 20 hrs by CLSI-based broth microdilution method; format: functional; settings: time 16-20 hrs; outline: as §1
Enterobacteriaceae [10] = test: Antibacterial activity against NDM1 producing carbapenem-resistant Enterobacteriaceae clinical isolate 1 assessed as reduction in bacterial growth incubated for 16 to 20 hrs by CLSI-based broth microdilution method; format: functional; settings: time 16-20 hrs; outline: as §1
Klebsiella pneumoniae [11] = test: Antibacterial activity against carbapenem-resistant Klebsiella pneumoniae clinical isolate 9 assessed as reduction in bacterial growth incubated for 16 to 20 hrs by CLSI-based broth microdilution method; format: functional; settings: time 16-20 hrs; outline: as §1
Klebsiella pneumoniae [12] = test: Antibacterial activity against carbapenem-resistant Klebsiella pneumoniae clinical isolate 8 assessed as reduction in bacterial growth incubated for 16 to 20 hrs by CLSI-based broth microdilution method; format: functional; settings: time 16-20 hrs; outline: as §1
Enterobacteriaceae [13] = test: Antibacterial activity against NDM1 producing carbapenem-resistant Enterobacteriaceae clinical isolate 4 assessed as reduction in bacterial growth incubated for 16 to 20 hrs by CLSI-based broth microdilution method; format: functional; settings: time 16-20 hrs; outline: as §1
Klebsiella pneumoniae [14] = test: Antibacterial activity against carbapenem-resistant Klebsiella pneumoniae clinical isolate 4 assessed as reduction in bacterial growth incubated for 16 to 20 hrs by CLSI-based broth microdilution method; format: functional; settings: time 16-20 hrs; outline: as §1
Klebsiella pneumoniae [15] = test: Antibacterial activity against carbapenem-resistant Klebsiella pneumoniae clinical isolate 2 assessed as reduction in bacterial growth incubated for 16 to 20 hrs by CLSI-based broth microdilution method; format: functional; settings: time 16-20 hrs; outline: as §1
Enterobacteriaceae [16] = test: Antibacterial activity against NDM1 producing carbapenem-resistant Enterobacteriaceae clinical isolate 3 assessed as reduction in bacterial growth incubated for 16 to 20 hrs by CLSI-based broth microdilution method; format: functional; settings: time 16-20 hrs; outline: as §1
Cell membrane [17] = test: Induction of cytoplasmic membrane depolarization in Escherichia coli ATCC 25922 at 20 ug/ml measured for 12 mins by DiSC35 dye-based fluorescence assay; format: subcellular; settings: dose 20.0 µg/ml
Outline: (§4)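 Mid-log bacteria were washed and resuspended at ~10^8 CFU/mL: S. aureus in PBS, E. coli in 5 mM HEPES/5 mM glucose/100 mM KCl (1:1:1). Cells were loaded with diSC35 (10 µM stock) for 30 min (S. aureus) or 40 min (E. coli, plus EDTA). Fluorescence (ex 622/em 670 nm) was read for an 8 min baseline, then every 2 min for 12 min after compound at 20 µg/mL final. Water served as control.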

Enterobacteriaceae [18] = test: Antibacterial activity against NDM1 producing carbapenem-resistant Enterobacteriaceae clinical isolate 10 assessed as reduction in bacterial growth incubated for 16 to 20 hrs by CLSI-based broth microdilution method; format: functional; settings: time 16-20 hrs; outline: as §1
Enterobacteriaceae [19] = test: Antibacterial activity against NDM1 producing carbapenem-resistant Enterobacteriaceae clinical isolate 5 assessed as reduction in bacterial growth incubated for 16 to 20 hrs by CLSI-based broth microdilution method; format: functional; settings: time 16-20 hrs; outline: as §1
Klebsiella pneumoniae [20] = test: Antibacterial activity against carbapenem-resistant Klebsiella pneumoniae clinical isolate 3 assessed as reduction in bacterial growth incubated for 16 to 20 hrs by CLSI-based broth microdilution method; format: functional; settings: time 16-20 hrs; outline: as §1
Klebsiella pneumoniae [21] = test: Antibacterial activity against carbapenem-resistant Klebsiella pneumoniae clinical isolate 10 assessed as reduction in bacterial growth incubated for 16 to 20 hrs by CLSI-based broth microdilution method; format: functional; settings: time 16-20 hrs; outline: as §1
Klebsiella pneumoniae [22] = test: Antibacterial activity against carbapenem-resistant Klebsiella pneumoniae clinical isolate 1 assessed as reduction in bacterial growth incubated for 16 to 20 hrs by CLSI-based broth microdilution method; format: functional; settings: time 16-20 hrs; outline: as §1
Enterobacteriaceae [23] = test: Antibacterial activity against NDM1 producing carbapenem-resistant Enterobacteriaceae clinical isolate 2 assessed as reduction in bacterial growth incubated for 16 to 20 hrs by CLSI-based broth microdilution method; format: functional; settings: time 16-20 hrs; outline: as §1
Cell membrane [24] = test: Induction of cytoplasmic membrane depolarization in Staphylococcus aureus ATCC 29213 at 20 ug/ml measured for 12 mins by DiSC35 dye-based fluorescence assay; format: subcellular; settings: dose 20.0 µg/ml; outline: as §4
Cell membrane [25] = test: Induction of outer membrane permeabilization in Escherichia coli ATCC 25922 at 20 ug/ml measured for 12 mins by NPN dye based fluorescence assay; settings: dose 20.0 µg/ml
Outline: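 Mid-log E. coli in HEPES/glucose/KCl at ~10^8 CFU/mL was preincubated 40 min with N-phenylnaphthylamine (10 µM stock). Fluorescence (ex 350/em 420 nm) was read for an 8 min baseline, then every 2 min for 12 min after compound at 20 µg/mL final. Water served as control.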

Salmonella enterica = test: Antibacterial activity against Salmonella enterica ATCC 8387 assessed as reduction in bacterial growth incubated for 16 to 20 hrs by CLSI-based broth microdilution method; format: functional; settings: time 16-20 hrs; outline: as §2

`CN[C@H](CC(C)C)C(=O)N[C@H]1C(=O)N[C@@H](CC(N)=O)C(=O)N[C@H]2C(=O)N[C@H]3C(=O)N[C@H](C(=O)N[C@H](C(=O)O)c4cc(O)cc(O)c4-c4cc3ccc4O)[C@H](O)c3ccc(c(Cl)c3)Oc3cc2cc(c3O[C@@H]2O[C@H](CO)[C@@H](O)[C@H](O)[C@H]2O[C@H]2C[C@](C)(N)[C@H](O)[C@H](C)O2)Oc2ccc(cc2Cl)[C@H]1O` [VANCOMYCIN] was tested, and the MIC (Klebsiella pneumoniae [1]) was greater than 64 µg/mL, the Activity (Staphylococcus aureus) was “inactive” and the MIC (Enterobacteriaceae [2]) was 64 µg/mL (≈ 44.2 µM). The MIC (Escherichia coli) was 64 µg/mL (≈ 44.2 µM), the MIC (Klebsiella pneumoniae [3]) was 64 µg/mL (≈ 44.2 µM) and the MIC (Klebsiella pneumoniae [4]) was greater than 64 µg/mL. For the same molecule, the MIC (Enterococcus faecalis) was 2 µg/mL (≈ 1.38 µM), the Activity (Cell membrane [5]) was “inactive” and the Activity (Cell membrane [6]) was “inactive”. For the same molecule, the MIC (Enterobacteriaceae [7]) was 64 µg/mL (≈ 44.2 µM), the MIC (Enterobacteriaceae [8]) was 64 µg/mL (≈ 44.2 µM) and the MIC (Enterobacteriaceae [9]) was 64 µg/mL (≈ 44.2 µM). The MIC (Enterobacteriaceae [10]) was greater than 64 µg/mL, the MIC (Klebsiella pneumoniae [11]) was 64 µg/mL (≈ 44.2 µM) and the MIC (Klebsiella pneumoniae [12]) was greater than 64 µg/mL. The MIC (Enterobacteriaceae [13]) was greater than 64 µg/mL, the MIC (Klebsiella pneumoniae [14]) was 64 µg/mL (≈ 44.2 µM) and the MIC (Klebsiella pneumoniae [15]) was greater than 64 µg/mL. For the same molecule, the MIC (Enterobacteriaceae [16]) was greater than 64 µg/mL, the Activity (Cell membrane [17]) was “inactive” and the MIC (Enterobacteriaceae [18]) was greater than 64 µg/mL. It also gave an MIC (Enterobacteriaceae [19]) of 64 µg/mL (≈ 44.2 µM), an MIC (Klebsiella pneumoniae [20]) greater than 64 µg/mL and an MIC (Klebsiella pneumoniae [21]) greater than 64 µg/mL. For the same molecule, the MIC (Klebsiella pneumoniae [22]) was greater than 64 µg/mL, the MIC (Enterobacteriaceae [23]) was greater than 64 µg/mL and the Activity (Cell membrane [24]) was “inactive”. The Activity (Cell membrane [25]) was “inactive” and the MIC (Salmonella enterica) was 32 µg/mL (≈ 22.1 µM).
